Results from ChEMBL document CHEMBL3102739, “Synthesis and antiproliferative activity of conformationally restricted 1,2,3-triazole analogues of combretastatins in the sea urchin embryo model and against human cancer cell lines” (Bioorg Med Chem, 2014).
The source made the active and inactive calls.

How the values were obtained:
[1] = Cytotoxicity against human Jurkat/A4 cells assessed as cell death at 1 uM after 48 hrs by trypan blue exclusion assay relative to control; format: functional
Outline: (§1)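 Compound added to exponentially growing Jurkat or Jurkat/A4 cells in RPMI-1640 with 10% FCS at 37 °C. Viable cells counted directly by trypan blue exclusion after 48 h. EC50 taken by linear interpolation of survival data. Mean±SD from three independent experiments.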

Jurkat [2] = test: Cytotoxicity against human Jurkat cells assessed as cell viability after 48 hrs by trypan blue exclusion assay; format: functional, cell-based; outline: as §1
[3] = Induction of apoptosis in human Jurkat/A4 cells assessed as active caspase 3 expression at 150 nM after 48 hrs by FITC-conjugated flow cytometric analysis (reference value: 1.1%); format: functional
Outline: (§2)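 Jurkat or Jurkat/A4 cells treated, then permeabilized per the manufacturer's protocol and stained with FITC-conjugated monoclonal antibody to active caspase-3. Percentage of positive cells (M1 gate) measured by flow cytometry. Untreated cells served as controls.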

[4] = Induction of apoptosis in human Jurkat/A4 cells assessed as active caspase 3 expression at 150 nM after 24 hrs by FITC-conjugated flow cytometric analysis (reference value: 1.1%); format: functional; outline: as §2
Jurkat [5] = test: Induction of apoptosis in human Jurkat cells assessed as active caspase 3 expression at 15 nM after 48 hrs by FITC-conjugated flow cytometric analysis (reference value: 3.3%); format: functional; outline: as §2
Jurkat [6] = test: Induction of apoptosis in human Jurkat cells assessed as active caspase 3 expression at 15 nM after 24 hrs by FITC-conjugated flow cytometric analysis (reference value: 3.3%); format: functional; outline: as §2
Jurkat [7] = test: Induction of apoptosis in human Jurkat cells assessed as active caspase 3 expression at 15 nM by FITC-conjugated flow cytometric analysis; format: functional, cell-based; conditions: TDE = time-dependent effect; outline: as §2
Jurkat/A4 [8] = test: Induction of apoptosis in human Jurkat/A4 cells assessed as Bcl-2 expression at 150 nM after 24 to 48 hrs Western blotting analysis; format: functional, cell-based
Outline: (§3)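 Treatment 24 or 48 h (Jurkat 15 nM, Jurkat/A4 150 nM for CA4P). Cells washed in ice-cold PBS and lysed 30 min at 4 °C in 20 mM Tris-HCl pH 7.4, 1% Triton X-100, 150 mM NaCl with protease inhibitors. Equal protein run on 12% SDS-PAGE and blotted to PVDF. Probed with monoclonal antibodies to caspase-9, caspase-2, Bcl-2 or XIAP for 2 h at room temperature, then HRP anti-mouse and ECL. β-actin used as loading control.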

Jurkat [9] = test: Induction of apoptosis in human Jurkat cells assessed as Bcl-2 expression at 15 nM after 24 to 48 hrs Western blotting analysis; format: functional, cell-based; outline: as §3
Jurkat/A4 [10] = test: Induction of apoptosis in human Jurkat/A4 cells assessed as reduction of XIAP expression at 150 nM after 24 hrs Western blotting analysis; format: functional, cell-based; outline: as §3
Jurkat [11] = test: Induction of apoptosis in human Jurkat cells assessed as reduction of XIAP expression at 15 nM after 24 hrs Western blotting analysis; format: functional, cell-based; outline: as §3
Jurkat/A4 [12] = test: Induction of apoptosis in human Jurkat/A4 cells assessed as caspase 2 activation at 150 nM after 24 to 48 hrs by Western blotting analysis; format: functional, cell-based; outline: as §3
Jurkat/A4 [13] = test: Induction of apoptosis in human Jurkat/A4 cells assessed as caspase 9 activation at 150 nM after 24 to 48 hrs by Western blotting analysis; format: functional, cell-based; outline: as §3
Jurkat [14] = test: Induction of apoptosis in human Jurkat cells assessed as caspase 2 activation at 15 nM after 24 to 48 hrs by Western blotting analysis; format: functional, cell-based; outline: as §3
Jurkat [15] = test: Induction of apoptosis in human Jurkat cells assessed as caspase 9 activation at 15 nM after 48 hrs by Western blotting analysis; format: functional, cell-based; outline: as §3
[16] = Cell cycle arrest in human Jurkat/A4 cells assessed as accumulation at sub-G1 phase at 150 nM after 48 hrs by propidium iodide staining-based flow cytometric analysis (reference value: 17.1%); format: functional
Jurkat/A4 [17] = test: Induction of apoptosis in human Jurkat/A4 cells assessed as micronuclei formation after 48 hrs by May-Grunwald-Giemsa staining-based microscopic analysis; format: functional, cell-based
Outline: (§4)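 Jurkat or Jurkat/A4 cells treated 48 h, with untreated cells as control. Cells cytospun, stained by May–Grünwald–Giemsa and examined by light microscopy with a 100× objective for micronuclei, membrane-enclosed fragments with unequally segregated chromosomes, and condensed nuclei.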

Jurkat/A4 [18] = test: Induction of apoptosis in human Jurkat/A4 cells assessed as small cell fragments with unequally segregated chromosomes enclosed by cell membrane after 48 hrs by May-Grunwald-Giemsa staining-based microscopic analysis; format: functional; outline: as §4
Jurkat [19] = test: Induction of apoptosis in human Jurkat cells assessed as small cell fragments with unequally segregated chromosomes enclosed by cell membrane after 48 hrs by May-Grunwald-Giemsa staining-based microscopic analysis; format: functional; outline: as §4
Jurkat [20] = test: Induction of apoptosis in human Jurkat cells assessed as micronuclei formation after 48 hrs by May-Grunwald-Giemsa staining-based microscopic analysis; format: functional, cell-based; outline: as §4
Jurkat [21] = test: Cell cycle arrest in human Jurkat cells assessed as accumulation at sub-G1 phase at 15 nM after 48 hrs by propidium iodide staining-based flow cytometric analysis (reference value: 12.2%); format: functional
[22] = Cell cycle arrest in human Jurkat/A4 cells assessed as decrease in accumulation at G0/G1 phase at 150 nM after 24 hrs by propidium iodide staining-based flow cytometric analysis; format: functional
[23] = Cell cycle arrest in human Jurkat/A4 cells assessed as increase in accumulation at G2/M phase at 150 nM after 24 hrs by propidium iodide staining-based flow cytometric analysis; format: functional
Jurkat [24] = test: Cell cycle arrest in human Jurkat cells assessed as decrease in accumulation at G0/G1 phase at 15 nM after 24 hrs by propidium iodide staining-based flow cytometric analysis; format: functional
Jurkat [25] = test: Cell cycle arrest in human Jurkat cells assessed as increase in accumulation at G2/M phase at 15 nM after 24 hrs by propidium iodide staining-based flow cytometric analysis; format: functional
[26] = Cytotoxicity against human SH-SY5Y cells assessed as cell viability after 48 hrs; format: functional, cell-based
Paracentrotus lividus [27] = test: Antimitotic activity against sea urchin embryo free-swimming blastula model assessed as embryo spinning compound treated at 8 to 10 hrs post-fertilization measured after 0.25 to 20 hrs; format: functional, Blastula stage
Paracentrotus lividus [28] = test: Antimitotic activity against sea urchin embryo model assessed as cleavage arrest of fertilized egg compound treated at 8 to 20 mins post-fertilization and 45 to 55 mins prior to first mitotic cycle completion measured 2.5 to 5.5 hrs post-fertilization; format: functional
Outline: (§5)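 Fertilized eggs are exposed 8–20 min after fertilization to 2-fold decreasing concentrations. Stocks are 10 mM in DMSO, then diluted 10-fold in 95% EtOH; final DMSO is at most 0.05% and EtOH at most 1%. Embryos are kept as a monolayer, up to 2000 embryos/mL, in filtered seawater at room temperature. The value is the threshold concentration giving cleavage alteration, embryo death before hatching or full mitotic arrest. Duplicates were run.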

Paracentrotus lividus [29] = test: Antimitotic activity against sea urchin embryo model assessed as cleavage alteration of fertilized egg compound treated at 8 to 20 mins post-fertilization and 45 to 55 mins prior to first mitotic cycle completion measured 2.5 to 5.5 hrs post-fertilization; format: functional; outline: as §5

COc1ccc(/C=C\c2cc(OC)c(OC)c(OC)c2)cc1OP(=O)([O-])[O-].[Na+].[Na+] [FOSBRETABULIN DISODIUM]
Activity [1]: <20% | EC50 (Jurkat [2]): 15 nM | Activity [3]: 1.6% | Activity [4]: 2.2% | Activity (Jurkat [5]): 31.6% | Activity (Jurkat [6]): 15% | Activity (Jurkat [7]): tde | Activity (Jurkat/A4 [8]): inactive | Activity (Jurkat [9]): inactive | Activity (Jurkat/A4 [10]): inactive | Activity (Jurkat [11]): Active | Activity (Jurkat/A4 [12]): inactive | Activity (Jurkat/A4 [13]): inactive | Activity (Jurkat [14]): Active | Activity (Jurkat [15]): Active | Activity [16]: 24.3% | Activity (Jurkat/A4 [17]): Active | Activity (Jurkat/A4 [18]): Active | Activity (Jurkat [19]): Active | Activity (Jurkat [20]): Active | Activity (Jurkat [21]): 39.5% | Activity [22]: Active | Activity [23]: Active | Activity (Jurkat [24]): Active | Activity (Jurkat [25]): Active

COc1ccc(-n2nncc2-c2cc(OC)c(OC)c(OC)c2)cc1
IC50 [26]: > 1000 nM | EC (Paracentrotus lividus [27]): >4 µM | EC (Paracentrotus lividus [28]): 4 µM | EC (Paracentrotus lividus [29]): 1 µM
